Source: article PMC2871064 (Cancer research, 2010)
Where two headings read alike, the source gives them in different places.

What was measured:
stage 4 melanoma = conditions: cited from earlier work
SK-MEL-3 cells = experiment: Binding of [^131I]MIP-1145 to melanotic SK-MEL-3 cells; assay type: cell-based, human
Summary of the method: (§1)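 Cells per well: 50,000 for SK-MEL-3, 25,000 for A375, attached overnight. Time course: up to 6 h at 37 °C with 11.5 nM tracer (~9 × 10⁵ CPM/well) in D-MEM/0.5% BSA. Acid wash (50 mM glycine, 150 mM NaCl, pH 3.0, 4 °C, 5 min) strips the surface fraction for gamma counting; cells are scintillation-counted. Competition: 2 h, 3.6 nM tracer plus 1.6–1,600 nM unlabeled compound.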

A375 cells = experiment: Binding of [^131I]MIP-1145 to amelanotic A375 cells; assay type: cell-based, human
Summary of the method: as §1

[1] = 2 hours, 3.6 nM tracer, up to 1.6 uM cold compound

CN(C)/N=N/c1[nH]cnc1C(N)=O [Dacarbazine]
Objective response rate (stage 4 melanoma; stage 4 melanoma patients): 16%

CCN(CC)CCNC(=O)c1cc(I)c(NC(=O)c2ccc(F)cc2)cc1OC [MIP-1145, N-(2-diethylamino-ethyl)-4-(4-fluoro-benzamido)-5-iodo-2-methoxy-benzamide]
Competition by non-radiolabeled MIP-1145 for [^131I]MIP-1145 binding (SK-MEL-3 cells; [1]): very little competition
Cell associated fraction of the total added (SK-MEL-3 cells; after 6 hours, 11.5 nM): approximately 43%
Competition by non-radiolabeled MIP-1145 for [^131I]MIP-1145 binding (A375 cells; [1]): very little competition
Cell associated fraction of the total added (A375 cells; after 6 hours, 11.5 nM): about 13%

interferon alpha-2b
Objective response rate (stage 4 melanoma; stage 4 disease, high-dose): 14%
